HDAC3 inhib – human HDAC3 inhibition | O15379 | recombinant HDAC3, fluorogenic peptide/trypsin coupled, fluorescence | inhibition, % at 8.3 µM | actives 0.15% (n = 320,000) | AID 2718; in the data active = inhibition above about 26%, passing the limit was not always enough
FXN GAA850 act – activators of GAA850 frataxin (FXN) promoter; HEK293 lucGAA850 FXN promoter luciferase reporter, 24 h; percent of 10 µM SAHA response; activation, % at 6 µM; actives 0.56% (n = 360,000);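 active = activation above the average of all compounds screened plus 3 SD, cutoff fixed separately per campaign, cut at about 7.5% in these data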
M18AAP inhibitor – blocks P. falciparum M18 aspartyl aminopeptidase; recombinant PfM18AAP, H-Glu-NHMec fluorogenic cleavage; inhibition, % at 7.35 µM; actives 1.2% (n = 290,000);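 active = inhibition above the campaign mean inhibition over all tested compounds plus 3 SD, cut at about 28% in these data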
AHR activator – activates the human aryl hydrocarbon receptor; P35869; AHR-responsive luciferase reporter cells, luminescence; activation, % at 5 µM; actives 2.5% (n = 320,000); AID 2796; in the data active = activation above about 47%
Target sequence (P35869 whole entry, looked up): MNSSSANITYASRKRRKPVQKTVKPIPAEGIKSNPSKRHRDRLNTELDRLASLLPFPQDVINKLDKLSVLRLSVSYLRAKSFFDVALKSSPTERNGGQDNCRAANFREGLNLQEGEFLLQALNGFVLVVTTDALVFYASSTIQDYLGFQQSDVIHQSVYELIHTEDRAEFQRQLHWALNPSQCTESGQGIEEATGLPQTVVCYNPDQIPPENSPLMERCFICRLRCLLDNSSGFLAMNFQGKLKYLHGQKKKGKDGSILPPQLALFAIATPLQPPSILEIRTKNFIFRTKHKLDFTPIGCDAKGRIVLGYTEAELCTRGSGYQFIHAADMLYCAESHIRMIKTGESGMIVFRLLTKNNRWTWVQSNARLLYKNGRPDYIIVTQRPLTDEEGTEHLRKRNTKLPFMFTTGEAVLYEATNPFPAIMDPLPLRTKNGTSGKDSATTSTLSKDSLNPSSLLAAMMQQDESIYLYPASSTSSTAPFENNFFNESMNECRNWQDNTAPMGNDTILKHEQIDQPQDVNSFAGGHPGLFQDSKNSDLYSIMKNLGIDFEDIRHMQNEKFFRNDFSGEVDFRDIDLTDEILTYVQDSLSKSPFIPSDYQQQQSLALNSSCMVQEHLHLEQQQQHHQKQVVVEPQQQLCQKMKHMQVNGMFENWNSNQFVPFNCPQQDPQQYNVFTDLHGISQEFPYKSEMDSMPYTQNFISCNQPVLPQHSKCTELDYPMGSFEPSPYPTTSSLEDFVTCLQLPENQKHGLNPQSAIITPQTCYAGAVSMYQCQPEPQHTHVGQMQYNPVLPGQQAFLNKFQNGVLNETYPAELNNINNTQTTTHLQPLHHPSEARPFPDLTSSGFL
SENP1 inh – SENP1 (human) catalytic domain inhibition; recombinant SENP1 catalytic domain, CyPet-SUMO1-YPet FRET cleavage; inhibition, % at 10 µM; actives 0.21% (n = 360,000); AID 624204;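 active = inhibition at least 30% at 10 µM, raw YFP signal under a set limit, fluorescence ratio 0.5 to 1.5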
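system = hSENP1 catalytic domain, recombinant | reagent = SFCypet-SUMO1-SFYpet substrate at 25 nM | doses = one dose per compound, 10 µM, 0.5% DMSO | incubation = enzyme reaction for 50 min at room temperature, dark | measured by = FRET, CFP and YFP emission | controls = no-enzyme low, enzyme-DMSO high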
CTSL1 counter – counter-screen for PFM18AAP inhibitors: inhibitors of F. hepatica cathepsin L1. recombinant F. hepatica cathepsin L1, Z-Leu-Arg-MCA fluorescence. inhibition, % at 5.96 µM. actives 0.49% (n = 300,000). AID 1906;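 active = inhibition above the mean of all tested compounds plus 3 SD, set per screening campaign, cut at about 17% in these data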
AHR act confirm – human AHR activation, confirmation | shares compounds with AHR activator | human cells, AHR-responsive luciferase reporter, luminescence | activation, % at 9 µM | actives 87% (n = 2,300); in the data active = activation above about 49%;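 note: HepG2 hepatoma cells carrying a DRE-driven firefly luciferase reporter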
PXR act counter – counter-screen for AHR activators: human PXR activators. shares compounds with AHR activator. cell-based PXR reporter, luciferase luminescence. activation, % at 11.6 µM. actives 88% (n = 2,300); in the data active = activation above about 11%;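 note: human hepatoma DPX-2 cells expressing full-length human PXR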
Each line names hits and unclear results; the compound was inactive in the other large screens (follow-up assays come after a bar, where shown). Rows were chosen to be rich in hits. Some 4.2% of all compounds tested hit in one or more screens of this group.

Nc1nc(-c2ccccc2)c(-c2ccccc2)s1	none
Cc1nc(C(F)(F)F)ccc1C(=O)N1CCC1(C)C(=O)NS(=O)(=O)c1ccc(C(C)(C)C)cc1 (centres undefined)	none (no result: HDAC3 inhib, M18AAP inhibitor, AHR activator, CTSL1 counter)
O=C(Nc1ccc(Cl)c(-c2nc3ccccc3[nH]2)c1)c1ccc2c(c1)OCO2	AHR activator 86 | AHR act confirm 93 | PXR act counter 19
Cn1ccsc1=NC(=O)c1ccc(Cl)cc1	AHR activator 87.8 | AHR act confirm 125.9 | PXR act counter 25.2
O=C(Cn1cnc2ccccc2c1=O)Nc1ccc2c(c1)OCO2	AHR activator 93 | AHR act confirm 70 | PXR act counter 17
COc1ccc(C)cc1NC(=O)C(OC(=O)C1=NNC(=O)CC1)c1ccccc1 (centres undefined)	AHR activator 82.5 (no result: M18AAP inhibitor, CTSL1 counter) | AHR act confirm 99.2 | PXR act counter 35.6
Cc1nc2cncc(Br)c2n1C	AHR activator 81 | AHR act confirm inactive | PXR act counter 24
COc1ccc(S(=O)(=O)Nc2c(C(=O)O)[nH]c3ccccc23)cc1	none
COc1ccc(Cl)cc1NC(=O)c1cccnc1	AHR activator 88 | AHR act confirm 107 | PXR act counter 11
Cc1ccc(N/C=C(\C#N)S(=O)(=O)c2ccccc2)cc1	none
COc1ccc(OC)c2nc(-c3cccnc3)ccc12	AHR activator 92.6 | AHR act confirm 142.7 | PXR act counter 22.2
N/C(=N\S(=O)(=O)c1cccs1)c1ccccc1	none
CC(C)C(=O)Nc1cccc(-c2cnc3ccccc3n2)c1	none
C=CCc1c(C)nc(SC)nc1Nc1ccc(C(C)=O)cc1	AHR activator 83 | AHR act confirm 73 | PXR act counter 120
O=C(O)c1cc(S(=O)(=O)N2CCOCC2)c[nH]1	none (no result: M18AAP inhibitor, CTSL1 counter)
COc1ccc(/C=C2\SC(=N)N(c3nccs3)C2=O)cc1OC	AHR activator 85.4 | AHR act confirm 53.2 | PXR act counter 16.8
COc1ccc(-c2sc3ccccc3c2C#CCCO)cc1	none
O=[N+]([O-])c1ccc(N/N=C\c2ccccc2OCc2ccccc2)cc1	AHR activator 85 | AHR act confirm 62 | PXR act counter 46
O=C(NNC(=O)c1sccc1-n1cccc1)c1ccc(F)cc1	AHR activator 112 | AHR act confirm inactive | PXR act counter inactive
Cc1ccc(-n2c(O)cnc2Nc2nc(C)cc(C)n2)cc1	none
Cc1nc(NCCCn2ccnc2)c2oc3ccccc3c2n1	AHR activator 79 | AHR act confirm 110 | PXR act counter 23
CCOc1ccc(CNC(=O)C2CCCN(S(=O)(=O)N3CC(C)CC(C)C3)C2)cc1OC (centres undefined)	none
[O-][n+]1onc2c1CCc1nnccc1-2	none
CCc1cccc(NC(=O)Cc2cn(C)c3ccccc23)c1	AHR activator 104.5 | AHR act confirm inactive | PXR act counter 82.7
O=C(CCn1c(=O)oc2ccccc21)Nc1nc2ccccc2s1	AHR activator 104 | AHR act confirm 82 | PXR act counter 104
O=C(Nc1ccc2c(c1)OCO2)c1noc2c1CCCCC2	HDAC3 inhib inconclusive
COc1ccc(CCC(=O)Nc2nc(C)c(C(=O)N(C)C)s2)cc1	none
COc1ccccc1NC(=O)c1ccc(SCC(=O)NCc2ccccc2Cl)c([N+](=O)[O-])c1	AHR activator 99.4 | AHR act confirm 120.3 | PXR act counter 135.5
O=C(Nc1ccccc1)C1=C(O)CC(c2ccco2)CC1=Nc1ccccc1 (centres undefined)	none
Cc1ccc(Nc2nnc(SCC(=O)Nc3ccccc3[N+](=O)[O-])s2)cc1	none
Cc1ccc(C(=O)Nc2ccc3c(c2)OCO3)cc1S(=O)(=O)N1CCCC1	AHR activator 82 | AHR act confirm 70 | PXR act counter 218
O=C(Nc1ccccc1OCc1ccccc1)c1ccccc1Br	AHR activator 103 | AHR act confirm 105 | PXR act counter 43
CCn1nnnc1NC(=O)c1cc(OC)c(OC)c(OC)c1	AHR activator 128.0 | AHR act confirm 100.9 | PXR act counter 10.7
CN1CCN(C(=O)CN(C)S(=O)(=O)c2ccc(F)cc2)CC1	none
O=C(NNC(=O)c1cc2cc3ccccc3nc2s1)c1ccc(F)cc1	AHR activator 91.4 | AHR act confirm inactive | PXR act counter 12.0
Cc1nc2ccccc2c(=O)n1/N=C/c1ccccc1	none
O=C(CSc1nc2ccccc2nc1N1CCCCC1)Nc1ccc(F)cc1	none
c1ccc2c(c1)oc1c(NCCCn3ccnc3)ncnc12	AHR activator 106 | AHR act confirm 110 | PXR act counter 22
Cc1nn(-c2ccccc2)c2sc(C(=O)NC3CC3)cc12	AHR activator 84 | AHR act confirm 80 | PXR act counter 39
CC(=O)NC(=S)Nc1ccc(NC(=S)NC(=O)/C=C/c2ccco2)cc1	none
Cc1ccccc1NC(=O)N1CCNC(=O)C1CC(=O)Nc1cc(Cl)ccc1Cl (centres undefined)	none
CCCc1c(C(=O)Nc2ccc(N3CCOCC3)cc2)cnn1-c1ccccc1	AHR activator 83.5 | AHR act confirm 101.8 | PXR act counter 11.6
CCOCc1cc(CN2CCC(CCC(=O)NC3CC3)CC2)ccc1OC	none
N#Cc1ccc(-c2cn3c(n2)SCC3)cc1	none (no result: AHR activator, CTSL1 counter)
CC(C)C[C@@H](CNCC(=O)[C@H](CC(C)C)NC(=O)c1[nH]cnc1C(=O)N[C@@H](C)CN)NC(=O)c1nc[nH]c1C(=O)N[C@@H](CC(=O)O)C(=O)O	none (no result: HDAC3 inhib, M18AAP inhibitor, AHR activator, CTSL1 counter)
Nc1c(Cl)cc(C2=NCCn3c2c2ccccc2[n+]3[O-])cc1Cl	AHR activator 85 (no result: M18AAP inhibitor) | AHR act confirm 101 | PXR act counter 20
CC(=O)N(c1nnc(-c2ccc(C)cc2)s1)C1CCCC1	none
CC(=O)c1ccc(OCC(=O)N2CCN(S(=O)(=O)c3ccc(C)cc3C)CC2)cc1	none
Cc1ccc(-n2nnnc2SCC(=O)Nc2ccc3c(c2)OCCO3)cc1C	none
CCN(CC)CCNC(=O)CCc1nnc2ccc(N3CCC(C)CC3)nn12	none
COc1ccc(-c2ccc(S(=O)(=O)n3nc(OC(=O)c4cccs4)cc3N)cc2)cc1	HDAC3 inhib inconclusive
O=C1N=c2ccc(Br)cc2=C1c1sc(=S)n(NS(=O)(=O)c2ccccc2)c1O	AHR activator 83, CTSL1 counter 28 | AHR act confirm inactive | PXR act counter 23
CCc1ccc(NC(=O)C(C)Sc2nc(-c3ccco3)c(C#N)c(=O)[nH]2)cc1 (centres undefined)	none
CC(C)C(=O)NC(=S)Nc1sc2c(c1C(N)=O)CCCC2	AHR activator 90 | AHR act confirm 97 | PXR act counter 16

Bioassay records from PubChem.
